Where “and” joins values, the source holds several entries; their conditions need not be identical. Equal entries are not always repeated. Where two headings read alike, the source gives them in different places.
Columns and labels:
R47E PTP1B = biological target: T1, R47E PTP1B (Homo sapiens, UniProt P18031, R47E); assay: PTP assay, R47E PTP1B; format: biochemical
T1 sequence (P18031 1-321 R47E): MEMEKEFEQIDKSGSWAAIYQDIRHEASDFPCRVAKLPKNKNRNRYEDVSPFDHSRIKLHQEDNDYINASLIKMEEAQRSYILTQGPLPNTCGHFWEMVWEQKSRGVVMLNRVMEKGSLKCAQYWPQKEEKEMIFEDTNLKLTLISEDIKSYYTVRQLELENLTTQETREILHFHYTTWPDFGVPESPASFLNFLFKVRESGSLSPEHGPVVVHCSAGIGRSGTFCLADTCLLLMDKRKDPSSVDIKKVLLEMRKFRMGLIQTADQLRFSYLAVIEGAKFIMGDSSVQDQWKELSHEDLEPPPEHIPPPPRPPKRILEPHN
Procedure, shortened: (§1)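 E. coli-expressed catalytic domains were used: wild-type, R24M or R47E PTP1B (aa 1–321), and SHP-1 (aa 205–595). Reactions started with PTP (0.5–20000 nM final) and dephosphorylation was monitored continuously at 282 nm. kcat, KM and kcat/KM came from initial-rate fits (Michaelis–Menten, or V = kcat[E][S]/KM when KM >> [S]) or from fits of progress curves.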

SHP-2 [1] = biological target: T2, SHP-2 (Homo sapiens, UniProt Q06124); settings: catalytic domain; cited from earlier work
T2 sequence (Q06124 199-593): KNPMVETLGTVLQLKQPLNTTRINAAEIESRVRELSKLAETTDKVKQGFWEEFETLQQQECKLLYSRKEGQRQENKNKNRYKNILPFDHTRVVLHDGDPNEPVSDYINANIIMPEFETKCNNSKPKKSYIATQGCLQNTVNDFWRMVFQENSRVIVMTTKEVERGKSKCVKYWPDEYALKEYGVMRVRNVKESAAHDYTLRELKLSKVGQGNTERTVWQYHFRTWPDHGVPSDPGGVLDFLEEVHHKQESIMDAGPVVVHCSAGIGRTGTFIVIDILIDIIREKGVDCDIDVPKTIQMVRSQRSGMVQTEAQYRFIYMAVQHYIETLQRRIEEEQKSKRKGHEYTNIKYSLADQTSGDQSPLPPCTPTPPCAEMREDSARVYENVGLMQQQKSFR

SHP-1 = SHP-1 (Homo sapiens, UniProt P29350); assay: PTP assay, SHP-1; format: biochemical; settings: catalytic domain; 100 mM HEPES pH 7.4; monitored at 282 nm
Sequence of SHP-1 (P29350 205-595): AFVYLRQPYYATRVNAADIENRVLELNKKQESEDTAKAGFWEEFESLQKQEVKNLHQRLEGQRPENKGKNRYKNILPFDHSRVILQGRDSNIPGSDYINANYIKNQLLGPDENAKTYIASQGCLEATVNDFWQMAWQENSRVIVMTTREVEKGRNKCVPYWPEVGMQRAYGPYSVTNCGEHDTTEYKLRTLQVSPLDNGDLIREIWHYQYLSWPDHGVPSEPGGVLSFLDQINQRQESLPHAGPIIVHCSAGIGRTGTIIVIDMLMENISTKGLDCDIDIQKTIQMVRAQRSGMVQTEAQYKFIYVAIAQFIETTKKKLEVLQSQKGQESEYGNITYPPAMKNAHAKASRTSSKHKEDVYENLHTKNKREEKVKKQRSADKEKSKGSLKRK
Procedure, shortened: as §1

SHP-2 [2] = biological target: T2, SHP-2; assay: PTP assay, SHP-2; format: biochemical; settings: catalytic domain; 100 mM HEPES pH 7.4; monitored at 282 nm
Procedure, shortened: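 His-tagged catalytic domains were made in E. coli: PTPD2 aa 876–1187 and PTPRC aa 620–1236 with N-terminal tags, PTPD1 aa 875–1174 and SHP-2 aa 199–593 with C-terminal tags. Enzyme was added at 0.5–20000 nM final. A282 (Δε 1102 M−1 cm−1) was followed. Constants came from Michaelis–Menten fits of initial rates (<60 s), or from fits of progress curves run to substrate depletion.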

Substance	Km (R47E PTP1B; R47E PTP1B aa 1–321, pH 7.4) [µM]	kcat (R47E PTP1B; R47E PTP1B aa 1–321, pH 7.4) [s⁻¹]	kcat/KM x 10^7 (R47E PTP1B; R47E PTP1B aa 1–321, pH 7.4)	WT/R47E (R47E PTP1B; ratio of kcat/KM, WT over R47E PTP1B (fold decrease by the mutation))	Km (SHP-2 [1]) [µM]	kcat (SHP-2 [1])	kcat/KM x10^6 (SHP-2 [1])	kcat/KM x10^6 (SHP-1)	kcat/KM x10^6 (SHP-2 [2])
Ac-SASASpYSASA-NH2	12 ± 1	35 ± 1	0.29 x 10^7 M^−1 s^−1	0.79	2300 ± 400	42 ± 5 s^−1 and 42 ± 5 ^c s^−1	0.018 x10^6 M^−1 s^−1 and 0.018 ^c x10^6 M^−1 s^−1		
Ac-YRKRFpYRYKF-NH2								0.00023 x10^6 M^−1 s^−1	0.00015 x10^6 M^−1 s^−1
